Source: PubChem BioAssay AID602158 (Broad Institute, 2011)
Inconclusive results are not listed. The source made the active and inactive calls.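 How the source made its calls: active means half-maximal potency at or below twice the top valid dose in every separate test run, with falling signal; inconclusive means runs disagree, or flat 30 to 70% inhibition, or poor fit; inactive means inactive in every run, including rising signal.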

The compounds below were run against Serine/threonine-protein kinase 33 (Homo sapiens) (UniProt Q9BYT3) (assay: STK33 kinase inhibitors, potency, dose response, biochemical, ADP-Glo luminescence, dry powder, set 3 (AID 602158)). Details: purified STK33, MBP phosphorylation.
Procedure, shortened: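 Assay system: purified STK33 kinase enzyme; Also added: MBP substrate, ATP at Km; Signal: ADP-Glo luminescence; Incubation: 15 min RT preincubation, 60 min reaction.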

Chain of Serine/threonine-protein kinase 33 (Homo sapiens) (Q9BYT3 whole entry, looked up): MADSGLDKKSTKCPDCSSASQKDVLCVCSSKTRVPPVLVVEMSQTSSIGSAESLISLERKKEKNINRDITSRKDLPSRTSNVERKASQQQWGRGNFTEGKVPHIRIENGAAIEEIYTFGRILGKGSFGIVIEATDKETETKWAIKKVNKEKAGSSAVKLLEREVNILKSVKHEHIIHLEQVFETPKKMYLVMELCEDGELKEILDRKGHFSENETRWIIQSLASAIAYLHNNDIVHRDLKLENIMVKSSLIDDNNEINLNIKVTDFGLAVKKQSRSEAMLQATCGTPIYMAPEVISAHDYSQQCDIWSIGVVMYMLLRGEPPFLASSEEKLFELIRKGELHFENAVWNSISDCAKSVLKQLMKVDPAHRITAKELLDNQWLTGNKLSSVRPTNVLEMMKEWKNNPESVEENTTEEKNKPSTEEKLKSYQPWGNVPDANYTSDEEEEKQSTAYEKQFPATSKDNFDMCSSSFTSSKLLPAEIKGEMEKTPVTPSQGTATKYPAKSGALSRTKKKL

| SMILES | AC50 [nM] |
| --- | --- |
| O=c1[nH]c2ccccc2nc1-c1ccccc1NS(=O)(=O)c1ccccc1 | 7250 |
| O=C(Nc1ccccc1-c1nc2ccccc2[nH]c1=O)c1ccccc1 | 165 |
| O=C(Nc1ccccc1-c1nc2ccccc2[nH]c1=O)c1ccccc1F | 4860 |
| O=C(Nc1ccccc1-c1nc2ccccc2[nH]c1=O)c1ccc(Cl)s1 | 380 |
| O=C(Nc1ccccc1-c1nc2ccccc2[nH]c1=O)c1ccc(Cl)cc1 | 297 |
| Cc1ccc(C(=O)Nc2ccccc2-c2nc3ccccc3[nH]c2=O)cc1 | 763 |
| O=C(Nc1ccccc1-c1nc2ccccc2[nH]c1=O)c1nccs1 | 522 |
| COc1cccc(C(=O)Nc2ccccc2-c2nc3ccccc3[nH]c2=O)c1 | 2240 |
| Cc1cccc(C(=O)Nc2ccccc2-c2nc3ccccc3[nH]c2=O)c1 | 1550 |
| O=c1[nH]c2ccccc2nc1-c1ccccc1NCc1ccccn1 | 1540 |

Same assay, conditions: purified STK33, MBP phosphorylation, at 10 µM (top of the series)

| SMILES | activity change, negative = inhibition |
| --- | --- |
| O=c1[nH]c2ccccc2nc1-c1ccccc1NS(=O)(=O)c1cccnc1 | inactive |
| O=c1[nH]c2ccccc2nc1-c1ccccc1NCC1CC1 | inactive |
| O=c1[nH]c2ccccc2nc1-c1ccccc1NCc1ccc(F)cc1 | inactive |
| O=c1[nH]c2ccccc2nc1-c1ccccc1NCc1cccnc1 | inactive |
| O=C(Nc1ccccc1-c1nc2cc3ccccc3cc2[nH]c1=O)c1cccs1 | inactive |
| O=c1[nH]c2ccccc2nc1-c1ccccc1NS(=O)(=O)c1cccs1 | inactive |
| COc1ccccc1C(=O)Nc1ccccc1-c1nc2ccccc2[nH]c1=O | inactive |
| O=C(Nc1ccccc1-c1nc2ccccc2[nH]c1=O)c1ccccc1Cl | inactive |
| O=C(Nc1ccccc1-c1nc2ccccc2[nH]c1=O)C1CC1 | inactive |
| O=C(Nc1ccccc1-c1nc2ccccc2[nH]c1=O)c1cc2ccccc2s1 | inactive |
| O=c1[nH]c2ccccc2nc1-c1ccccc1NCc1ccccc1 | inactive |
| O=C(Nc1ccccc1-c1nc2ccccc2[nH]c1=O)C1CCCC1 | inactive |
| CC(C)C(=O)Nc1ccccc1-c1nc2ccccc2[nH]c1=O | inactive |
| Cc1ccccc1C(=O)Nc1ccccc1-c1nc2ccccc2[nH]c1=O | inactive |
